Data reported in ChEMBL document CHEMBL1123516, “Substituted 1,3,4-thiadiazoles with anticonvulsant activity. 1. Hydrazines” (J Med Chem, 1986).

Experiments:
Mus musculus [1] = test: Anticonvulsant activity tested by maximal electroshock test (MES) in mouse after 1 hr of administration; assay type: functional
In short: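 Male BKW mice (LACA origin), 18-22 g, dosed ip or po with compound dissolved or suspended in 2% Tween 80 in distilled water. Readout was block of hind limb tonic seizure. ED50 was derived by probit analysis using the computerized Bliss method.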

Mus musculus [2] = test: Anticonvulsant activity tested by maximal metrazole seizure (MMS) test in mouse after 1 hr of administration; assay type: functional
In short: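 Male BKW mice, 18-22 g, dosed orally with compound in 2% Tween 80/water. Metrazol 120 mg/kg ip was given 1 h after dosing. ED50 for block of hind limb tonic seizure was derived by Bliss probit analysis.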

| Compound | ED50 (Mus musculus [1]) [mg/kg] | ED50 (Mus musculus [2]) [mg/kg] |
| --- | --- | --- |
| Clc1ccccc1-c1nnc(NNC2CCCC2)s1 | > 100 | > 100 |
| CNNc1nnc(-c2ccccc2C)s1 | > 100 | > 100 |
| Cl.NN(c1nnc(-c2ccccc2Cl)s1)C1CCCCC1 | > 100 | > 100 |
| NN(CCc1ccccc1)c1nnc(-c2ccccc2Cl)s1 | > 100 | ~200 |
| Cc1ccccc1-c1nnc(N(Cc2ccccc2)N(C)C)s1.Cl | > 200 | > 100 |
| CN(NC1CCCC1)c1nnc(-c2ccccc2Cl)s1.Cl | 106 | > 100 |
| CCNN(Cc1ccccc1)c1nnc(-c2ccccc2C)s1.Cl | > 100 | > 100 |
| CN(N)c1nnc(-c2ccccc2Sc2ccccc2)s1.Cl | 43 | 27 |
| CNN(C)c1nnc(-c2ccccc2-c2ccccc2)s1.Cl | ~100 | > 100 |
| CCCCCCOc1ccccc1-c1nnc(N(C)NC)s1.Cl | < 250 | 39 |
| CN(N)c1nnc(-c2cccc(Oc3ccccc3)c2)s1 | 100 | 111 |
| CNN(Cc1ccccc1)c1nnc(-c2ccccc2Cl)s1.Cl | > 100 | > 100 |
| CCCCCCOc1ccccc1-c1nnc(NNc2ccccc2)s1.Cl | > 100 | > 100 |
| Cl.Clc1ccccc1-c1nnc(NNCc2ccccc2)s1 | > 100 | > 100 |
| Cl.NNc1nnc(-c2ccc(-c3ccccc3)cc2)s1 | > 200 |  |
| Clc1ccccc1-c1nnc(NNc2ccccc2)s1 | > 100 | > 200 |
| Cl.c1ccc(NNc2nnc(-c3ccccc3-c3ccccc3)s2)cc1 | > 100 | > 100 |
| Cc1ccccc1-c1nnc(N(N)C(C)C)s1.Cl | 54 | 49 |
| Cc1ccccc1-c1nnc(NN(C)C(C)C)s1 | 140 | > 100 |
| CCCCCCOc1ccccc1-c1nnc(NNC(C)C)s1.Cl | > 100 | > 100 |
| CN(Nc1ccccc1)c1nnc(-c2ccccc2Cl)s1 | > 100 | > 100 |

| Compound | ED50 (Mus musculus [1]) [mg/kg] | ED50 (Mus musculus [2]) [mg/kg] |
| --- | --- | --- |
| CCCCN(N)c1nnc(-c2ccccc2C)s1.Cl | 119 | 60 |
| Cl.NN(Cc1ccccc1)c1nnc(-c2ccccc2-c2ccccc2)s1 | > 200 | > 200 |
| NN(c1ccccc1)c1nnc(-c2ccccc2Cl)s1 | > 100 | > 100 |
| Cc1ccccc1-c1nnc(NNc2ccccc2)s1 | > 100 | > 100 |
| Cc1ccccc1-c1nnc(NNC2CCCC2)s1.Cl | > 100 | > 100 |
| Cc1ccccc1-c1nnc(N(C)NC2CCCC2)s1.Cl | 110 | 81 |
| CNN(c1nnc(-c2ccccc2Cl)s1)C(C)C | > 100 | > 100 |
| CN(N)c1nnc(-c2ccc(-c3ccccc3)cc2)s1 | > 200 |  |
| CN(N)c1nnc(-c2ccccc2Cc2ccccc2)s1.Cl | 50 | 54 |
| CC(C)N(N)c1nnc(-c2ccccc2-c2ccccc2)s1 | > 100 | > 100 |
| Cc1ccccc1-c1nnc(NNC(c2ccccc2)c2ccccc2)s1 | > 200 | > 100 |
| CNN(c1nnc(-c2ccccc2C)s1)C(C)C.Cl | > 100 | > 100 |
| CC(C)NNc1nnc(-c2ccccc2-c2ccccc2)s1 | 35 | 44 |
| NN(c1ccccc1)c1nnc(-c2ccccc2-c2ccccc2)s1 | > 100 | > 100 |
| NN(Cc1ccccc1)c1nnc(-c2ccccc2Cl)s1 | 186 | 143 |
| CCCCCCOc1ccccc1-c1nnc(N(C)NC(C)C)s1.Cl | 97 | 56 |
| Cc1ccccc1-c1nnc(N(C)NC(c2ccccc2)c2ccccc2)s1 | > 200 | > 200 |
| Cc1ccccc1-c1nnc(N(C)NC(C)C)s1.Cl | 35 | 38 |
| CC(C)NN(C)c1nnc(-c2ccccc2-c2ccccc2)s1.Cl | 55 | 66 |
| CCCCCCOc1ccccc1-c1nnc(NNC2CCCC2)s1.Cl | > 100 | > 100 |
